Experimental data from publication PMC3873039 (Anti-Cancer Agents in Medicinal Chemistry, 2013).

Experiments:
JURKAT = assay: CellTiter-Glo luminescent cell viability assay; format: cell-based, human; conditions: 24 h, doses 0, 2, 10, 50, 250, 500 µM, p<0.05
In short: (§1)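 Cells grown in RPMI 1640 with 10% FBS, 1.5 mM L-glutamine and penicillin/streptomycin at 37 °C, 5% CO2. Seeded at 2.5 x 10³ cells/well and exposed 24 h to ethanol-dissolved test compound (0, 2, 10, 50, 250, 500 µM) with 0.1% ethanol vehicle. ATP luminescence normalized to vehicle (100%). IC50 taken from linear regression. Lowest significant dose set by one-way ANOVA/Tukey, p<0.05. Triplicates, three independent experiments.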

THP-1 [1] = assay: CellTiter-Glo luminescent cell viability assay; format: cell-based, human; conditions: THP-1, 24 h, doses 0, 2, 10, 50, 250, 500 µM, p<0.05
In short: as §1

K562 [2] = assay: CellTiter-Glo luminescent cell viability assay; format: cell-based, human; conditions: K562, 24 h, doses 0, 2, 10, 50, 250, 500 µM, p<0.05
In short: as §1

KG1a [3] = assay: CellTiter-Glo luminescent cell viability assay; format: cell-based, human; conditions: 24 h; for IC50: Homo sapiens, KG-1a, read-out: IC50 (50% inhibition of cellular proliferation); for The lowest dose of polyphenols at which there was a significant inhibition of cell proliferation compared to the vehicle control: KG1a, doses 0, 2, 10, 50, 250, 500 µM, p<0.05
In short: as §1

[4] = tested on: non-tumor cord blood (CD34+) cells; assay: CellTiter-Glo luminescent cell viability assay; format: cell-based; conditions: 24 h; for IC50: read-out: IC50 (50% inhibition of cellular proliferation), CD34+ non-tumour control cells, 24 h treatment; for The lowest dose of polyphenols at which there was a significant inhibition of cell proliferation compared to the vehicle control: CD34+ non-tumour control cells, doses 0, 2, 10, 50, 250, 500 µM, p<0.05
In short: as §1

CCRF-CEM [5] = assay: Cell cycle analysis, propidium iodide flow cytometry; format: cell-based, human; conditions: IC50 dose, 24 h, vehicle control G0/G1 = 41.9%
In short: (§2)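 Seeded at 0.5 x 10^6 cells per well in 12-well plates and treated 24 h at the IC50 concentration of each test compound from CellTiter-Glo. Cells were pelleted (400 g, 5 min), PBS-washed and fixed in 80% ethanol overnight at -20 °C. Staining used 50 µg/mL PI plus RNase overnight at 4 °C.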

HL60 [6] = assay: as above; format: cell-based, human; conditions: HL60, IC50 dose, 24 h; for Percentage of cells in S phase of cell cycle (significant accumulation): vehicle control S = 33.6%
In short: as §2

THP-1 [7] = assay: as above; format: cell-based, human; conditions: THP-1, IC50 dose, 24 h; for Percentage of cells in G0/G1 phase of cell cycle (significant accumulation): vehicle control G0/G1 = 42.3%
In short: as §2

KG1a [8] = assay: as above; format: cell-based, human; conditions: IC50 dose, 24 h; for Percentage of cells in G0/G1 phase of cell cycle (significant accumulation): vehicle control G0/G1 = 44.6%
In short: as §2

[9] = tested on: non-tumor progenitor cells (CD34+); assay: Cell cycle analysis, propidium iodide flow cytometry; format: cell-based; conditions: 24 h, within the IC50 ranges used to treat the leukemic cell lines
CCRF-CEM [10] = assay: NucView caspase 3 activity assay by flow cytometry; format: cell-based, human; conditions: 24 h; for EC50: Homo sapiens, read-out: AP50 (50% induction of apoptosis), Caspase 3 activity assay (C3); for The lowest dose of polyphenols at which there was a significant induction of apoptosis compared to the vehicle control: caspase 3 activity, p<0.05
In short: (§3)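 Seeded at 0.5 x 10⁶ cells/well and treated 24 h, with series of 0–50 or 0–250 µM depending on compound. Normalized to vehicle (0% apoptosis). Mean ± STD, three independent experiments in triplicate. One-way ANOVA/Tukey, p<0.05. AP50 = concentration giving 50% apoptotic cells.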

HL60 [11] = assay: NucView caspase 3 activity assay by flow cytometry; format: cell-based, human; conditions: for The lowest dose of polyphenols at which there was a significant induction of apoptosis compared to the vehicle control: HL60, caspase 3 activity, 24 h, p<0.05; for EC50: Homo sapiens, HL-60, 24 h, read-out: AP50 (50% induction of apoptosis), Caspase 3 activity assay (C3)
In short: as §3

KG1a [12] = assay: NucView caspase 3 activity assay by flow cytometry; format: cell-based, human; conditions: 24 h; for EC50: Homo sapiens, KG-1a, read-out: AP50 (50% induction of apoptosis), Caspase 3 activity assay (C3); for The lowest dose of polyphenols at which there was a significant induction of apoptosis compared to the vehicle control: KG1a, caspase 3 activity, p<0.05
In short: as §3

U937 [13] = assay: NucView caspase 3 activity assay by flow cytometry; format: cell-based, human; conditions: for EC50: Homo sapiens, U-937, 24 h, read-out: AP50 (50% induction of apoptosis), Caspase 3 activity assay (C3); for The lowest dose of polyphenols at which there was a significant induction of apoptosis compared to the vehicle control: U937, caspase 3 activity, 24 h, p<0.05
In short: as §3

non-tumor cells (CD34+) [14] = assay: NucView caspase 3 activity assay by flow cytometry; format: cell-based; conditions: 24 h; for EC50: read-out: AP50 (50% induction of apoptosis), Caspase 3 activity assay (C3); for The lowest dose of polyphenols at which there was a significant induction of apoptosis compared to the vehicle control: CD34+ non-tumour control cells, caspase 3 activity, p<0.05
MOLT-3 = assay: Hoechst 33342 nuclear morphological analysis of apoptosis; format: cell-based; conditions: Homo sapiens, MOLT-3, 24 h, read-out: AP50 (50% induction of apoptosis), Hoechst 33342 staining (Hoe)
In short: (§4)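 Seeded at 0.5 x 10⁶ cells/well in 12-well plates and treated 24 h. Cells were pelleted (400 g, 5 min, 4 °C), washed in PBS, fixed in 4% paraformaldehyde, cytospun, air-dried, then stained with 10 μg/ml Hoechst 33342 for 10 min in the dark. Fluorescence microscopy: 200 cells counted, scored by condensed/intense nuclei, shrinkage, blebbing and apoptotic bodies. % apoptotic nuclei calculated. AP50 = concentration giving 50% apoptotic cells.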

HL60 [15] = assay: as above; format: cell-based; conditions: Homo sapiens, HL-60, 24 h, read-out: AP50 (50% induction of apoptosis), Hoechst 33342 staining (Hoe)
In short: as §4

THP-1 [16] = assay: as above; format: cell-based; conditions: Homo sapiens, THP-1, 24 h, read-out: AP50 (50% induction of apoptosis), Hoechst 33342 staining (Hoe)
In short: as §4

K562 [17] = assay: as above; format: cell-based; conditions: Homo sapiens, K562, 24 h, read-out: AP50 (50% induction of apoptosis), Hoechst 33342 staining (Hoe)
In short: as §4

KG1a [18] = assay: as above; format: cell-based; conditions: Homo sapiens, KG-1a, 24 h, read-out: AP50 (50% induction of apoptosis), Hoechst 33342 staining (Hoe)
In short: as §4

U937 [19] = assay: as above; format: cell-based; conditions: Homo sapiens, U-937, 24 h, read-out: AP50 (50% induction of apoptosis), Hoechst 33342 staining (Hoe)
In short: as §4

non-tumor cells (CD34+) [20] = assay: Hoechst 33342 nuclear morphological analysis of apoptosis; format: cell-based; conditions: 24 h, read-out: AP50 (50% induction of apoptosis), Hoechst 33342 staining (Hoe)
In short: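 CD34+ cells treated 24 h across the IC25–IC50 range, then pelleted (400 g, 4 °C) and fixed in 4% paraformaldehyde/PBS. Cytospins were air-dried and stained with 10 μg/ml Hoechst 33342 for 10 min in the dark, then viewed by fluorescence microscopy. 200 cells were scored per sample as % apoptotic nuclei (shrinkage, blebbing, chromatin condensation, apoptotic bodies). AP50 = concentration giving 50% apoptosis.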

Row | Structure (SMILES) | The lowest dose of polyphenols at which there was a significant inhibition of cell proliferation compared to the vehicle control (JURKAT) | The lowest dose of polyphenols at which there was a significant inhibition of cell proliferation compared to the vehicle control (THP-1 [1]) | The lowest dose of polyphenols at which there was a significant inhibition of cell proliferation compared to the vehicle control (K562 [2]) | IC50 (KG1a [3]) | The lowest dose of polyphenols at which there was a significant inhibition of cell proliferation compared to the vehicle control (KG1a [3]) | IC50 [4] | The lowest dose of polyphenols at which there was a significant inhibition of cell proliferation compared to the vehicle control [4] | Percentage of cells in G0/G1 phase of cell cycle (significant accumulation) (CCRF-CEM [5]) | Cell cycle arrest in non-tumour control cells [9] | EC50 (CCRF-CEM [10]) | The lowest dose of polyphenols at which there was a significant induction of apoptosis compared to the vehicle control (CCRF-CEM [10]) | The lowest dose of polyphenols at which there was a significant induction of apoptosis compared to the vehicle control (HL60 [11]) | EC50 (HL60 [11]) | EC50 (KG1a [12]) | The lowest dose of polyphenols at which there was a significant induction of apoptosis compared to the vehicle control (KG1a [12]) | EC50 (U937 [13]) | The lowest dose of polyphenols at which there was a significant induction of apoptosis compared to the vehicle control (U937 [13]) | EC50 (non-tumor cells (CD34+) [14]) | The lowest dose of polyphenols at which there was a significant induction of apoptosis compared to the vehicle control (non-tumor cells (CD34+) [14]) | EC50 (MOLT-3) | also measured
1 | O=C1c2cccc(O)c2C(=O)c2c(O)cc(CO)cc21 [Aloe - Emodin, Aloe-emodin] | 50 µM | 250 µM | 50 µM | 310 µM | 50 µM | > 500 µM | 500 µM | G0/G1 =49% | No Arrest <500µM | 50 µM | 50 µM | 50 µM | 185 µM | > 250 µM | 50 µM | 50 µM | 50 µM | > 250 µM | 250 µM | 150 µM | Percentage of cells in S phase of cell cycle (significant accumulation) (HL60 [6]): S =35%; Percentage of cells in G0/G1 phase of cell cycle (significant accumulation) (THP-1 [7]): G0/G1 =52%; Percentage of cells in G0/G1 phase of cell cycle (significant accumulation) (KG1a [8]): G0/G1 =50%; EC50 (HL60 [15]): 190 µM; EC50 (THP-1 [16]): 283 µM; EC50 (K562 [17]): 500 µM; EC50 (KG1a [18]): 360 µM; EC50 (U937 [19]): 195 µM; EC50 (non-tumor cells (CD34+) [20]): > 500 µM
2 | O=c1cc(-c2ccc(O)cc2)oc2cc(O)cc(O)c12 [Apigenin] | 50 µM | 10 µM | 10 µM | 500 µM | 10 µM | > 500 µM | 500 µM | G0/G1 =52.2% | No Arrest ≤250µM | 50 µM | 10 µM | 50 µM | 84 µM | 89 µM | 10 µM | 45 µM | 50 µM | > 250 µM | 250 µM | 125 µM | Percentage of cells in G0/G1 phase of cell cycle (significant accumulation) (HL60 [6]; vehicle control G0/G1 = 56.8%): G0/G1=67%; Percentage of cells in G2/M phase of cell cycle (significant accumulation) (THP-1 [7]; vehicle control G2/M = 26.4%): G2/M =32%; Percentage of cells in S phase of cell cycle (significant accumulation) (KG1a [8]; vehicle control S = 34.6%): S = 50%; EC50 (HL60 [15]): 129 µM; EC50 (THP-1 [16]): 220 µM; EC50 (K562 [17]): 190 µM; EC50 (KG1a [18]): 235 µM; EC50 (U937 [19]): 130 µM; EC50 (non-tumor cells (CD34+) [20]): > 500 µM
3 | O=c1cc(-c2ccccc2)oc2cc(O)cc(O)c12 [Chrysin] | 50 µM | 250 µM | 250 µM | 335 µM | 250 µM | > 500 µM | 500 µM | G0/G1 =49.4% | No Arrest <250µM | 250 µM | 50 µM | 50 µM | 175 µM | > 250 µM | 250 µM | 150 µM | 50 µM | > 250 µM | 250 µM | 38 µM | Percentage of cells in S phase of cell cycle (significant accumulation) (HL60 [6]): S =45.5%; Percentage of cells in G0/G1 phase of cell cycle (significant accumulation) (THP-1 [7]): G0/G1 =52.1%; Percentage of cells in G0/G1 phase of cell cycle (significant accumulation) (KG1a [8]): G0/G1 =50%; EC50 (HL60 [15]): 75 µM; EC50 (THP-1 [16]): > 500 µM; EC50 (K562 [17]): > 500 µM; EC50 (KG1a [18]): > 500 µM; EC50 (U937 [19]): 32 µM; EC50 (non-tumor cells (CD34+) [20]): > 500 µM
